Source: PubChem (several laboratories)
FXIIa inh mix: factor XIIa (human) inhibition, mixture screen | AID 684 | P00748 | 62,000 tested, 0.2% active | inhibition, % at 5 µM | purified FXIIa, fluorogenic substrate, pooled mixtures;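 also: 0% = enzyme without compound and 100% = no enzyme blank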
C1s block: human complement C1s inhibition; P09871; purified C1s, fluorogenic AMC substrate, pooled mixtures; mean inhibition % of two 10-compound mixtures (stronger effect = higher value), % at 5 µM (by protocol); 62,000 tested, 0.16% active; AID 538;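 active = inhibition above 20% in each of the two 10-compound mixture wells holding the compound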;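 also: 0% = enzyme wells lacking compound mixture and 100% = no-enzyme blank wells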
AP complement: orthogonal test for alternative complement pathway inhibitors; 62,000 tested, 0.08% active; Human serum alternative complement pathway, LPS-coated ELISA, C3 deposition; tested in compound mixtures; inhibition, % at 5 µM; AID 1235;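 active = inhibition above 30% in each of the two pooled mixtures holding the compound, so the lower value exceeds 30%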;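 also: 0% = serum in Mg-EGTA without compound and 100% = EDTA serum blank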
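Assay system: human serum alternative complement pathway, C3 deposition on LPS-coated wells; Dosing: 5 µM per compound in ten-compound mixtures; Detection: Anti-C3 ELISA, OD 450 nm; Buffer or medium: Mg2+-EGTA GVB++ buffer containing human serum at 1:15 dilution; Timing: 1 h at 37 °C; Replication: two different pools per compound.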
Cathepsin G inh: blocks human cathepsin G enzyme activity; P08311; 62,000 tested, 0.2% active; purified enzyme, AMC-tetrapeptide fluorescence, pooled mixtures; inhibition, % at 5 µM (by protocol);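 active = inhibition above 20% in each of the two mixture wells holding the compound; inactive = inhibition of 20% or less in either well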;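 also: 0% = enzyme control without mixture and 100% = blank lacking enzyme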
FXIa mix inh: inhibitors of human coagulation factor XIa, pooled mixtures | P03951 | purified FXIa, fluorogenic substrate | inhibition, % at 5 µM | 62,000 tested, 0.19% active | AID 680;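 also: each value is inhibition by a whole ten-compound pool holding the compound; 0% = enzyme with no mixture and 100% = wells lacking enzyme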
MMP13 inh: MMP13 (human) collagenase inhibition | P45452 | MMP-13 fTHP FRET cleavage, Mca fluorescence | inhibition, % at 4 µM | 65,000 tested, 0.07% active | AID 570;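 active = inhibition above the mean of compound-free control plate wells plus 3 SD, cut at about 14% in these data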;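 also: 0% = DMSO wells and 100% = wells with reference MMP-13 inhibitor after basal subtraction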
Numbers without * were called inactive. Shown are actives, neighbours in structure and some others; about 0.58% of the full set was active somewhere. Rule as the data show it, unless noted: active = inhibition above about 20% (passing the limit was not always enough); inactive = the rest.

SMILES	FXIIa inh mix	C1s block	AP complement	Cathepsin G inh	FXIa mix inh	MMP13 inh
Cc1cccc(-n2nc3c(c2NC(=O)c2ccc(Br)o2)CSC3)c1	0	-10	11	-1	4	5
CC(C)Cn1c(SCC(=O)c2ccc(Cl)s2)nnc1-c1ccco1	8	-20	-6	8	-8	-4
CC(C)NC(=O)CN(CCc1ccccc1)S(C)(=O)=O	22*	8	3	14	10	4
CCOC(=O)Cc1csc(-n2sc3ccccc3c2=O)n1	31*	-8	0	10	-1	3
CC1CN(C(=O)Cc2ccc(-c3ccccc3)cc2)CC(C)O1 (configuration not stated)	2	-7	21	9	6	-4
